Results as given in ChEMBL document CHEMBL4602728, “6-Amino[1,2,5]oxadiazolo[3,4-b]pyrazin-5-ol Derivatives as Efficacious Mitochondrial Uncouplers in STAM Mouse Model of Nonalcoholic Steatohepatitis” (J Med Chem, 2020).
pEC50: −log10 of the molar value.

Assay: Cmax in C57BL/6 mouse at 10 mg/kg, po administered via gavage by LC/MS-MS analysis
Format: ADME, organism-based
Design: dose 10 mg/kg, route oral
Settings: in vivo
Method in brief: (§1)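 Male C57BL/6 mice aged 9–12 weeks received a single 10 mg/kg oral gavage bolus. The vehicle was methylcellulose 90–91%, Tween 80 2–3% and DMSO 6–8% (v/v). Tail-tip blood was drawn into heparinized capillaries and spun at 2000g for 10 min. Plasma was extracted with acetonitrile:methanol (9:1) and quantified by LC–MS/MS against spiked plasma standards (1–100 ng). n = 3.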

| Structure (SMILES) | Cmax [µM] |
| --- | --- |
| CC(C)(C)c1ccc(Nc2nc3nonc3nc2O)cc1 | 22.3 |
| CCCCOc1ccc(Nc2nc3nonc3nc2O)cc1 | 3.4 |
| CCCCc1ccc(Nc2nc3nonc3nc2O)cc1 | 12 |
| Oc1nc2nonc2nc1Nc1ccc2ccccc2c1 | 12.5 |

Assay: Induction of mitochondrial uncoupling in rat L6 cells assessed as increase in oxygen consumption rate incubated for 90 mins by Seahorse XF analyzer based assay
Format: mitochondria, Mitochondria
Settings: not given

| Structure (SMILES) | pEC50 |
| --- | --- |
| Oc1nc2nonc2nc1Nc1ccccc1F | 4.90 |
| CCCCCc1ccc(Nc2nc3nonc3nc2O)cc1 | 5.62 |
| Oc1nc2nonc2nc1Nc1ccc(OCCCC(F)(F)F)c(F)c1 | 5.38 |
| Oc1nc2nonc2nc1Nc1ccc(OC(F)F)cc1 | 4.69 |
| Cc1ccc(CNc2nc3nonc3nc2O)cc1 | 4.27 |
| Cc1cc(OC(F)(F)F)ccc1Nc1nc2nonc2nc1O | 5.34 |
| Oc1nc2nonc2nc1Nc1cccc2ccccc12 | 4.69 |
| Oc1nc2nonc2nc1Nc1ccc(S(F)(F)(F)(F)F)cc1 | 5.41 |
| CC(C)(C)c1ccc(Nc2nc3nonc3nc2O)cc1 | 5.41 |
| Oc1nc2nonc2nc1Nc1ccc(OCc2ccccc2)cc1 | 5.62 |
| Oc1nc2nonc2nc1Nc1ccccc1Cl | 5.20 |
| Oc1nc2nonc2nc1Nc1ccc(C(F)(F)F)cc1 | 4.98 |
| Oc1nc2nonc2nc1Nc1cccc(F)c1 | 4.51 |
| CCc1cccc(Nc2nc3nonc3nc2O)c1 | 4.60 |
| O=[N+]([O-])c1cc(Nc2nc3nonc3nc2O)ccc1OC(F)(F)F | 4.27 |
| Oc1nc2nonc2nc1NC1C2CC3CC(C2)CC1C3 (stereo not drawn) | 4.64 |
| Oc1nc2nonc2nc1Nc1cccc(OC(F)(F)F)c1 | 5.29 |
| Oc1nc2nonc2nc1Nc1cc(F)cc(F)c1 | 4.63 |
| Cc1ccc(Nc2nc3nonc3nc2O)cc1 | 4.28 |
| Fc1cccc(Nc2nc3nonc3nc2Nc2ccccc2F)c1 | 6.72 |
| Cc1cccc(C)c1Nc1nc2nonc2nc1O | < 4.00 |
| Oc1nc2nonc2nc1Nc1ccc(OC(F)(F)F)c(F)c1 | 5.54 |
| Oc1nc2nonc2nc1NCc1ccc(OC(F)(F)F)cc1 | 4.87 |
| CC(Nc1nc2nonc2nc1O)C12CC3CC(CC(C3)C1)C2 (stereo not drawn) | 5.31 |
| Oc1nc2nonc2nc1Nc1ccc(Cl)cc1 | 4.93 |
| CC(=O)c1ccc(Nc2nc3nonc3nc2O)cc1 | 4.03 |

| Structure (SMILES) | pEC50 |
| --- | --- |
| CCCCCCCCNc1nc2nonc2nc1O | 5.47 |
| Oc1nc2nonc2nc1Nc1ccc(OCC(F)(F)F)cc1 | 4.37 |
| Oc1nc2nonc2nc1Nc1ccc2c(c1)OC(F)(F)O2 | 5.12 |
| Oc1nc2nonc2nc1Nc1ccc(OC(F)(F)F)cc1Cl | 5.85 |
| Oc1nc2nonc2nc1Nc1ccc(OC(F)(F)C(F)F)cc1 | 5.15 |
| CCCCOc1ccc(Nc2nc3nonc3nc2O)cc1 | 5.43 |
| Oc1nc2nonc2nc1Nc1ccc(OC(F)(F)F)c(Cl)c1 | 5.52 |
| CCCCCCc1ccc(Nc2nc3nonc3nc2O)cc1 | 5.33 |
| Oc1nc2nonc2nc1Nc1ccc(C(F)(F)F)c(F)c1 | 4.94 |
| COc1cccc(Nc2nc3nonc3nc2O)c1 | 4.12 |
| Oc1nc2nonc2nc1NC(c1ccccc1)c1ccccc1 | 4.42 |
| Oc1nc2nonc2nc1Nc1ccc2c(c1)OCO2 | 4.33 |
| Oc1nc2nonc2nc1Nc1ccc(OCC(F)(F)F)c(F)c1 | 4.98 |
| CCCCCc1ccc(Nc2nc3nonc3nc2O)c(F)c1 | 5.82 |
| Oc1nc2nonc2nc1NCCc1ccccc1 | 4.18 |
| Oc1nc2nonc2nc1Nc1ccc(SC(F)(F)F)cc1 | 5.85 |
| Oc1nc2nonc2nc1Nc1cccc(OCc2ccc(C(F)(F)F)cc2)c1 | 5.52 |
| Oc1nc2nonc2nc1Nc1cc(C(F)(F)F)cc(C(F)(F)F)c1 | 5.35 |
| Oc1nc2nonc2nc1Nc1ccccc1OC(F)(F)F | 5.15 |
| Oc1nc2nonc2nc1NCCC(F)(F)F | 3.96 |
| COc1cc(OC(F)(F)F)ccc1Nc1nc2nonc2nc1O | 5.42 |
| CCCCc1ccc(Nc2nc3nonc3nc2O)c(F)c1 | 5.96 |
| Oc1nc2nonc2nc1Nc1ccc(C(F)(F)F)cc1F | 5.59 |
| Cc1ccc(C(F)(F)F)cc1Nc1nc2nonc2nc1O | 4.48 |
| Cc1cc(C)c(Nc2nc3nonc3nc2O)c(C)c1 | 3.95 |
| Oc1nc2nonc2nc1Nc1ccc(OC(F)(F)Cl)cc1 | 5.72 |

| Structure (SMILES) | pEC50 |
| --- | --- |
| CCCCc1ccc(Nc2nc3nonc3nc2O)cc1 | 5.68 |
| Oc1nc2nonc2nc1Nc1ccc(OC(F)(F)F)cc1F | 5.64 |
| Oc1nc2nonc2nc1Nc1ccccc1C(F)(F)F | 4.97 |
| CCCCCCc1ccc(Nc2nc3nonc3nc2O)c(F)c1 | 5.48 |
| Oc1nc2nonc2nc1Nc1ccccc1 | 4.18 |
| Oc1nc2nonc2nc1Nc1cccc(C(F)(F)F)c1 | 4.88 |
| Oc1nc2nonc2nc1Nc1ccc2ccccc2c1 | 5.40 |
| Oc1nc2nonc2nc1Nc1cccc(S(F)(F)(F)(F)F)c1 | 5.43 |
| CCCCOc1cccc(Nc2nc3nonc3nc2O)c1 | 5.64 |
| CC(C)(C)c1cccc(Nc2nc3nonc3nc2O)c1 | 5.66 |
| CC(C)(C#N)c1ccc(Nc2nc3nonc3nc2O)cc1 | 4.45 |
| CC12CC3CC(C)(C1)CC(Nc1nc4nonc4nc1O)(C3)C2 | 5.70 |
| Oc1nc2nonc2nc1Nc1ccc(OCC(F)(F)F)c(C(F)(F)F)c1 | 5.40 |
| Oc1nc2nonc2nc1NC12CC3CC(CC(C3)C1)C2 | 5.15 |
| Oc1nc2nonc2nc1Nc1ccc(C(O)(C(F)(F)F)C(F)(F)F)cc1 | 4.47 |
| Oc1nc2nonc2nc1Nc1cccc(F)c1F | 5.01 |
| Cc1ccc(Nc2nc3nonc3nc2O)cc1C | 5.52 |
| Oc1nc2nonc2nc1Nc1ccc(OCC2CC2)c(C(F)(F)F)c1 | 5.74 |
| Oc1nc2nonc2nc1Nc1cc(C(F)(F)F)ccc1F | 5.29 |
| Oc1nc2nonc2nc1Nc1ccc(F)cc1 | 4.41 |
| CCc1ccc(Nc2nc3nonc3nc2O)cc1 | 4.97 |
| CCc1ccc(Nc2nc3nonc3nc2O)c(F)c1 | 5.17 |
| Oc1nc2nonc2nc1Nc1cccc(C(F)(F)F)c1F | 5.31 |
| Cc1cc(Nc2nc3nonc3nc2O)ccc1OCC(F)(F)F | 5.15 |
| Oc1nc2nonc2nc1Nc1ccc(OCCCC(F)(F)F)c(C(F)(F)F)c1 | 5.68 |

Assay: Solubility of compound in PBS at pH 7.4
Format: physicochemical
Settings: buffer

| Structure (SMILES) | solubility [µM] |
| --- | --- |
| Fc1cccc(Nc2nc3nonc3nc2Nc2ccccc2F)c1 | < 10 |

Assay: Half life in Swiss albino mouse at 10 mg/kg, po administered via gavage by LC/MS-MS analysis
Format: ADME, organism-based
Settings: in vivo
Method in brief: (§2)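 Swiss Albino mice were given 10 mg/kg by oral gavage in a triturated Tween 80/0.5% (w/v) methylcellulose formulation, with three replicates per time point. Plasma was precipitated with acetonitrile containing telmisartan internal standard and analyzed by LC–MS/MS using transition m/z 286 → 125. Concentrations came from a standard curve (1–1000 ng/mL).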

| Structure (SMILES) | half-life [min] |
| --- | --- |
| Oc1nc2nonc2nc1NC12CC3CC(CC(C3)C1)C2 | 66 |

Assay: Half life in C57BL/6 mouse at 10 mg/kg, po administered via gavage by LC/MS-MS analysis
Format: ADME, organism-based
Settings: in vivo
Method in brief: as §1

| Structure (SMILES) | half-life [min] |
| --- | --- |
| CC(C)(C)c1ccc(Nc2nc3nonc3nc2O)cc1 | 36 |
| CCCCOc1ccc(Nc2nc3nonc3nc2O)cc1 | 18 |
| CCCCc1ccc(Nc2nc3nonc3nc2O)cc1 | 42 |
| Oc1nc2nonc2nc1Nc1ccc2ccccc2c1 | 24 |

Assay: Cmax in Swiss albino mouse at 10 mg/kg, po administered via gavage by LC/MS-MS analysis
Format: ADME, organism-based
Design: dose 10 mg/kg, route oral
Settings: in vivo
Method in brief: as §2

| Structure (SMILES) | Cmax [µM] |
| --- | --- |
| Oc1nc2nonc2nc1NC12CC3CC(CC(C3)C1)C2 | 18 |
